Pf Dd2 growth – P. falciparum Dd2 growth inhibition. 2.3% of 94,000 active. SYBR Green, 72 h; stronger effect = lower value. activity change, % at 10 µM; in the data active = activity change below about -80%; inconclusive = no clear call, values can overlap the other calls
KDM4C inh – KDM4C (human) demethylase inhibition. GST-KDM4C 2-372, H3K9me3 peptide, LANCE TR-FRET. inhibition, % at 12.5 µM. Q9H3R0. 0.15% of 96,000 active;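 active = mean replicate inhibition above about 25%, with at least 55% of replicates also reaching it, limit read from the data, passing the limit was not always enough; inconclusive = only one of those two conditions met; inactive = neither condition met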
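Assay system: GST-GASC-1 enzyme fragment 2-372 | Amount: 10 nM enzyme | Medium: HEPES buffer, pH 7.5, plus ascorbate | Reagent: H3K9me3 peptide substrate, Fe(II), 2-oxoglutarate | Doses: Single-point compound screen | Incubation: 30 min demethylation and 1 h detection at room temperature | Measured by: LANCE TR-FRET, excitation 340 nm, emissions 618 and 671 nm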
IDH1 R132H inh – inhibitors of human IDH1 R132H | O75874 | IDH1 R132H reductase, diaphorase/resazurin fluorescence, 60 min | inhibition, % at 10 µM | 0.18% of 70,000 active; in the data active = inhibition above about 34%; inconclusive = no clear call, values can overlap the other calls; inactive = below about 11%;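 note: 0% = DMSO and 100% = no enzyme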
Target sequence (O75874 whole entry R132H): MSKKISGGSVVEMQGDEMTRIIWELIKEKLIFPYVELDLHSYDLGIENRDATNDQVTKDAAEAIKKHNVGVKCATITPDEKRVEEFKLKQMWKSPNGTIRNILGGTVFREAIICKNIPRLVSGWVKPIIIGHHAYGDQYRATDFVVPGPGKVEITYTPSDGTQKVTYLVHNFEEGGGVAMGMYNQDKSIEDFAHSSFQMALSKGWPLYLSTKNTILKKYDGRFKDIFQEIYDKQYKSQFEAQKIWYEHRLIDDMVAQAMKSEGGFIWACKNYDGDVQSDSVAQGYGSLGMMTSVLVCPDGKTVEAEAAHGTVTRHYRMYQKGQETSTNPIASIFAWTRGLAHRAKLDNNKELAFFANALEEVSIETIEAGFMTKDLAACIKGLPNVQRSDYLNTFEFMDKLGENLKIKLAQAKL
T cruzi growth-1 – T. cruzi proliferation inhibition; T. cruzi beta-gal in NIH3T3, GalScreen luminescence, 90 h; inhibition, % at 8.34 µM; 5.9% of 77,000 active; AID 624255;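 active = mean inhibition above about 93%, with at least 55% of replicates each passing it, limit read from the data, passing the limit was not always enough; inconclusive = only one of those two conditions holds; inactive = neither condition holds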
T cruzi growth-2 – blocks T. cruzi growth in NIH3T3 host cells. T. cruzi beta-gal in NIH3T3, GalScreen luminescence, 90 h. shares compounds with T cruzi growth-1. inhibition, % at 8.35 µM. 72% of 5,600 active;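 active = mean replicate inhibition above about 95% and at least 55% of replicates individually reaching it, limit read from the data; inconclusive = only one of the two criteria is met; inactive = neither criterion is met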
T cruzi growth-3 – Trypanosoma cruzi proliferation inhibition. shares compounds with T cruzi growth-1. T. cruzi beta-gal in NIH3T3, GalScreen luminescence, 90 h. inhibition, % at 2.09 µM. 21% of 5,600 active;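 active = mean inhibition above about 95%, with at least 55% of replicates also reaching it, limit read from the data; inconclusive = meets just one of the two conditions; inactive = meets neither condition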;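 note: plate controls were neutral control median for no effect and positive control median for full effect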
NIH3T3 tox – NIH/3T3 (mouse) viability loss | shares compounds with T cruzi growth-1 | NIH/3T3 viability, CellTiter-Glo ATP luminescence, 90 h | cytotoxicity (signal decrease), % at 8.35 µM | 14% of 5,600 active | AID 651742;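 active = mean signal decrease across replicates above about 35% based on untreated-well scatter, with enough replicates individually passing, limit read from the data; inconclusive = no rule stated though some were filed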;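 note: 0% = median of neutral control wells and 100% = median of positive control wells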
NIH3T3 tox 2 – cytotoxicity in mouse NIH/3T3 fibroblasts; shares compounds with T cruzi growth-1; NIH/3T3 viability, CellTiter-Glo ATP luminescence, 90 h; inhibition, % at 24.9 µM; 56% of 5,600 active; AID 651744;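 active = mean loss of cell viability signal at or above a set limit, and enough replicates individually reaching it; inconclusive = meets only the mean limit or only the replicate share; inactive = meets neither condition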;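 note: 0% = median of neutral control wells and 100% = median of positive control wells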
* = called active by the depositor; ? = inconclusive; nt = not tested or not shown. Rows were chosen to be rich in hits. Some 5.9% of all compounds tested hit in one or more screens of this group.

SMILES	Pf Dd2 growth	KDM4C inh	IDH1 R132H inh	T cruzi growth-1	T cruzi growth-2	T cruzi growth-3	NIH3T3 tox	NIH3T3 tox 2
Cn1cnc(S(=O)(=O)N2CC[C@@H]3[C@@H](CO)Nc4ccc(-c5cccc(F)c5)cc4[C@@H]32)c1	15	-1	nt	103*	103*	79	10	11
COc1ccc2c3c([nH]c2c1)[C@H](CO)N(Cc1ccncc1)CC31CN(C(=O)Cc2ccncc2)C1	-4	2	nt	nt	nt	nt	nt	nt
COc1cccc(-c2ccc3c(c2)[C@H]2[C@H](CCN2C(=O)C2CCOCC2)[C@@H](CO)N3)c1	0	-1	nt	116*	105*	73	-5	-1
CC(=O)N(C)C[C@H]1Oc2cc(C#CCN(C)C)ccc2S(=O)(=O)N([C@H](C)CO)C[C@@H]1C	21	0	2	?	?	91	-1	-10
OC[C@H]1[C@H](c2ccc(-c3ccccc3)cc2)[C@@H]2CN(Cc3cncnc3)CCCCN12	-40	-1	nt	107*	103*	94	23	34*
COc1ccc(C#Cc2cnc3c(c2)C(=O)N([C@@H](C)CO)C[C@@H](C)[C@@H](CN(C)C(=O)Nc2cccc(OC)c2)O3)cc1	-43	-9	nt	?	109*	73	5	14
C[C@@H]1CN([C@H](C)CO)S(=O)(=O)c2ccc(C3=CCCC3)cc2O[C@@H]1CN(C)Cc1ccncc1	-19	4	nt	74	nt	nt	nt	nt
CCn1ncc(CN(C)C(=O)c2cc(-c3cccnc3)nc3ccc(Cl)cc23)c1C	nt	nt	1	nt	nt	nt	nt	nt
COc1ccccc1NC(=O)N1CCCCN2[C@H](CO)[C@H](c3ccc(C#Cc4ccccc4)cc3)[C@@H]2C1	?	-2	nt	78	nt	nt	nt	nt
CO[C@H](CN(C)C(=O)C1CC1)[C@@H](C)CN(C(=O)Nc1ccc(C(F)(F)F)cc1)[C@@H](C)CO	-1	0	0	37	nt	nt	nt	nt
CC(C)C(=O)Nc1ccc2c(c1)C(=O)N(C)[C@@H]1CC[C@@H](CC(=O)NCc3ccc(F)cc3)O[C@@H]1CO2	4	-2	nt	96*	49	-13	17	-15
C[C@H](CO)N1C[C@H](C)[C@H](CN(C)S(=O)(=O)c2ccccc2)OCCCC[C@H](C)Oc2ccc(N(C)C)cc2C1=O	-38	1	0	34	nt	nt	nt	nt
C[C@@H]1CN([C@@H](C)CO)S(=O)(=O)c2ccc(/C=C/c3ccccc3)cc2O[C@@H]1CN(C)C(=O)Nc1cccc(F)c1	-54	0	0	127*	101*	105*	?	29*
CC(=O)Nc1cccc(NC(=S)NCc2ccco2)c1	nt	nt	1	nt	nt	nt	nt	nt
Cc1ccc(NC(=O)COc2ccc(C(=O)Nc3ccc(Cl)cc3)cc2)cc1	nt	nt	0	nt	nt	nt	nt	nt
CC(C)CC#Cc1ccc2c(c1)O[C@@H](CN(C)C(=O)c1ccncc1)[C@@H](C)CN([C@@H](C)CO)S2(=O)=O	-3	1	0	107*	?	71	3	62*
Cc1nnc(SCC(=O)Nc2ccc(Oc3ccccc3)cc2)s1	nt	nt	0	nt	nt	nt	nt	nt
C[C@@H]1CN([C@H](C)CO)C(=O)Cc2cc(NC(=O)Nc3ccccc3)ccc2O[C@H]1CN(C)CC1CC1	-16	0	0	-38	nt	nt	nt	nt
C[C@H](CO)N1C[C@H](C)[C@@H](CN(C)S(=O)(=O)c2ccccc2)Oc2cc(-c3cccc(F)c3)ccc2S1(=O)=O	-28	-1	-1	115*	101*	56	22	29*
Cc1ccc(S(=O)(=O)Nc2ccc3c(c2)C(=O)N([C@@H](C)CO)C[C@@H](C)[C@@H](CN(C)S(=O)(=O)c2ccc(C)cc2)OCCCC[C@H](C)O3)cc1	-86*	0	nt	99*	110*	84	-21	27*
COCc1cc(C)n(CC(=O)Nc2cc(Cl)ccc2OC)c(=O)c1C#N	nt	nt	0	nt	nt	nt	nt	nt
C[C@@H]1CN([C@H](C)CO)C(=O)c2cccc(NC(=O)NC3CCCCC3)c2O[C@@H]1CN(C)Cc1ccc(Oc2ccccc2)cc1	-49	0	1	48	nt	nt	nt	nt
C[C@H]1CN([C@@H](C)CO)S(=O)(=O)c2ccc(/C=C/c3ccccc3)cc2O[C@H]1CN(C)Cc1ccccc1	-18	nt	0	110*	97*	113*	-4	103*

Screening results as filed in PubChem.
